In ChEMBL document CHEMBL1156902, “Evaluation of 3,4-dihydroquinazoline-2(1H)-thiones as inhibitors of alpha-MSH-induced melanin production in melanoma B16 cells” (Bioorg Med Chem, 2010):
pIC50: −log10 of the molar value. The source made the active and inactive calls. The calls are words filed in the database; no cut-off is given here.

How the values were obtained:
B16 [1] = assay: Inhibition of alpha-MSH-induced melanin production in mouse B16 cells after 72 hrs; format: functional, cell-based; details: B16, 72 h
Summary of the method: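 B16 cells were seeded at 2.5 × 10³ per well and held 24 h at 37 °C in 5% CO₂. They were then stimulated with α-MSH for 72 h plus sample (10 nM in methods; 100 nM in results text). Cells were lysed in 1 N NaOH–10% DMSO at 80 °C. Melanin was read at A405 against a synthetic melanin standard, as the mean of 3–5 independent experiments.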

B16 [2] = assay: Inhibition of alpha-MSH-induced melanin production in mouse B16 cells at 10 uM after 72 hrs; format: functional; details: B16, 72 h
[3] = target: T1, Tyrosinase (Mus musculus) (UniProt P11344); assay: Inhibition of mouse tyrosinase in 48 hrs alpha-MSH-induced mouse B16 cells at 0.3 to 10 uM; format: cell-based
T1 sequence (whole entry): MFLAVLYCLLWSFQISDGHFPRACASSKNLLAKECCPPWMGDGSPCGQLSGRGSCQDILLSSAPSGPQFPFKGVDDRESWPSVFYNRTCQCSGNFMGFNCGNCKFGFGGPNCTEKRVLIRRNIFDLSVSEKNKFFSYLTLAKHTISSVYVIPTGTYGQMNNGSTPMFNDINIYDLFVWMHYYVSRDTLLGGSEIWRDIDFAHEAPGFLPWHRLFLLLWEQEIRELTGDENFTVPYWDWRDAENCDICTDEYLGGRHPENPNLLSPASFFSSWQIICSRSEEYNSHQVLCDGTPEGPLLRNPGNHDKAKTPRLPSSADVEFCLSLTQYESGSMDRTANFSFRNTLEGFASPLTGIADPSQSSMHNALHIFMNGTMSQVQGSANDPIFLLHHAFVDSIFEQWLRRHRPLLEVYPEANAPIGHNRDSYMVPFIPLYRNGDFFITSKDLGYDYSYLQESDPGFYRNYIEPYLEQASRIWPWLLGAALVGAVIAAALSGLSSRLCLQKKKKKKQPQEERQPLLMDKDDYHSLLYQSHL

[4] = target: T1, Tyrosinase (Mus musculus); assay: Inhibition of mouse tyrosinase in 48 hrs alpha-MSH-induced mouse B16 cells by Western blot analysis; format: cell-based
Summary of the method: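 B16 cells were stimulated with α-MSH for 48 h plus compound, then lysed in Tris/NaCl/SDS/NP-40 buffer with protease inhibitors at pH 7.4. Equal protein was run on SDS-PAGE, blotted to PVDF and blocked with milk or BSA. Anti-tyrosinase (1:1000) was applied overnight at 4 °C, with GAPDH (1:5000) as internal control. Detection used an HRP secondary and ECL.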

B16 [5] = assay: Cytotoxicity against mouse B16 cells assessed as viability at 1 to 30 uM after 72 hrs by MTT assay in presence of alphaMSH; format: cell-based; details: b16, 72 h
Summary of the method: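 B16 cells were exposed to test compound for 72 h with α-MSH (10 nM). They were then given MTT for 2 h, and the formazan was dissolved in 100% DMSO. Viability was read as optical density at 590 nm.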

B16 [6] = assay: Inhibition of alpha-MSH-induced melanin production in mouse B16 cells at 100 uM after 72 hrs; format: functional; details: B16, 72 h

SMILES	pIC50 (B16 [1])	inhibition at 10 µM (B16 [2])	also measured
Cc1ccc2c(c1)CN(CCc1ccccc1)C(=O)N2	< 5.00	16%	
Cc1ccc2c(c1)CN(CCc1ccc(C(C)C)cc1)C(=O)N2	< 5.00	6%	
Cc1ccc2c(c1)CN(CCc1ccc(Cl)cc1)C(=S)N2	5.37	> 100%	
O=C1Nc2ccc(Cl)cc2CN1CCc1ccc(Cl)cc1	< 5.00	7%	
Cc1ccc(CCN2Cc3cc(Cl)ccc3NC2=O)cc1	< 5.00	6%	
Cc1ccc(CCN2Cc3cc(C)ccc3NC2=S)cc1	5.57	> 100%	
Cc1cccc2c1CN(CCc1ccccc1)C(=S)N2	5.96	> 100%	
Cc1ccc2c(c1)CN(CCc1ccc(Cl)cc1Cl)C(=S)N2	6.30	> 100%	inhibition [3]: inactive; inhibition [4]: Dose-dependent effect; Activity (B16 [5]): Non-toxic
NC(=O)Nc1ccccc1			inhibition at 100 µM (B16 [6]): 0%
Cc1cccc2c1CN(CCc1ccccc1)C(=O)N2	5.01	18%	
S=C1Nc2ccc(Cl)cc2CN1CCc1ccc(Cl)cc1	5.80	> 100%	
S=C1Nc2ccc(Cl)cc2CN1CCc1ccccc1	5.55	> 100%	
Cc1ccc2c(c1)CN(CCc1cccc3ccccc13)C(=S)N2	5.62	> 100%	
Cc1ccc2c(c1)CN(CCc1ccc(Cl)cc1Cl)C(=O)N2	< 5.00	11%	
O=C1Nc2ccc(Cl)cc2CN1CCc1ccccc1	< 5.00	18%	
Cc1ccc2c(c1)CN(CCc1ccc(C(C)C)cc1)C(=S)N2	6.30	> 100%	
OC[C@H]1O[C@@H](Oc2ccc(O)cc2)[C@H](O)[C@@H](O)[C@@H]1O [ARBUTIN]	3.74		
Cc1ccc2c(c1)CN(CCc1ccc(Cl)cc1)C(=O)N2	< 5.00	15%	
Cc1ccc2c(c1)CN(CCc1ccccc1)C(=S)N2	6.10	> 100%	
O=c1cc(CO)occ1O [KOJIC ACID]	4.15		
Cc1ccc(CCN2Cc3cc(Cl)ccc3NC2=S)cc1	5.26	> 100%	
Cc1ccc(CCN2Cc3cc(C)ccc3NC2=O)cc1	< 5.00	10%	
Cc1ccc2c(c1)NC(=O)N(CCc1ccccc1)C2	< 5.00	24%	
Cc1ccc2c(c1)NC(=S)N(CCc1ccccc1)C2	6.10	> 100%	
Cc1ccc2c(c1)CN(CCc1cccc3ccccc13)C(=O)N2	< 5.00	5%	
